Data reported in ChEMBL document CHEMBL1131066, “2-Substituted aminopyrido[2,3-d]pyrimidin-7(8H)-ones. structure-activity relationships against selected tyrosine kinases and in vitro and in vivo anticancer activity” (J Med Chem, 1998).
Values joined by “and” are separate entries in the source; they are usually repeats but may differ in a detail not shown here. Equal entries are not always repeated.

Key:
[1] = test system: COLO 205; test: Difference in days for treated (T) and control (C) COLO 205 cell tumors to reach 750 mg in mice at 40 mg/kg peroral dose, days 9-23 administration; type: functional; conditions: route oral
In short: (§1)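 Nude mice (NCr nu/nu), 18–22 g, 6–8 per group, randomized and implanted with serially passaged tumor fragments in the right axilla on day 0. Dosed by average cage weight. Vehicle was 50 mM sodium lactate buffer, pH 4.0, or a 0.5% methyl cellulose suspension for one compound. Cisplatin was given in saline. T − C is the difference in days for treated and control tumors to reach 750 mg.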

[2] = test system: C6; test: C6 cell growth in soft agar with discontinued treatment; type: functional, cell-based, Rattus norvegicus; conditions: c6
In short: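 C6 rat glioma cells given 3-day exposure to a concentration series, then washed free of inhibitor and plated in drug-free soft agar; colonies stained and counted after two weeks. IC50; mean of two experiments, each in duplicate.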

[3] = test system: SK-OV-3; test: Difference in days for treated (T) and control (C) SKOV-3 cell tumors to reach 750 mg in mice at 40 mg/kg peroral dose, days 15-29 administration; type: functional; conditions: route oral; in short: as §1
[4] = test system: MCF7; test: Net reduction in tumor burden between first and last treatments of MCF-7 cell tumors in mice at 50 mg/kg peroral dose, days 1-15 administration; type: functional; conditions: route oral
In short: (§2)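 NCr nu/nu nude mice (18–22 g, 6–8 per group, randomized) had tumor fragments, kept by serial passage in nude mice, implanted in the right axilla on day 0. Mice were dosed by average cage weight on the listed days, over a range from toxic to ineffective doses. Vehicle was 50 mM sodium lactate pH 4.0 or 0.5% methyl cellulose suspension. Net log cell kill was taken between first and last treatments.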

[5] = target: Proto-oncogene tyrosine-protein kinase Src (Homo sapiens, UniProt P12931); test: Inhibition of c-Src tyrosine kinase; type: functional
Sequence of Proto-oncogene tyrosine-protein kinase Src (P12931 2-536 limits assumed): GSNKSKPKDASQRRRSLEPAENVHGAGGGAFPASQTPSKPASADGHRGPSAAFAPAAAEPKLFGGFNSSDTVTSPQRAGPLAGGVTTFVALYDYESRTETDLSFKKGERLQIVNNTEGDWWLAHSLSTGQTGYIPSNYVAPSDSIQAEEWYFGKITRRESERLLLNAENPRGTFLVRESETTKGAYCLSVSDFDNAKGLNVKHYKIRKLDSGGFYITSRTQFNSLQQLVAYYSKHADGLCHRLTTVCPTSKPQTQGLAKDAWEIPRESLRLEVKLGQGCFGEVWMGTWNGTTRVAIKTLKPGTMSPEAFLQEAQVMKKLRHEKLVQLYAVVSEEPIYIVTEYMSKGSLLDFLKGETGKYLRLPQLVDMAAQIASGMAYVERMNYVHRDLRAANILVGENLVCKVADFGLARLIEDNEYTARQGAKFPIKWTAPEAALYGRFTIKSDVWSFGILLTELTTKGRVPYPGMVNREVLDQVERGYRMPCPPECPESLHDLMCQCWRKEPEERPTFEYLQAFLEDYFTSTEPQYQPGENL
In short: (§3)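 Recombinant kinases (PDGFr-β, FGFr-1, c-Src), enzyme inhibition IC50. Mean of at least two separate determinations, each done in triplicate; replicate values typically varied under 30%.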

[6] = test system: C6; test: Inhibition of C6 cell proliferation in sulforhodamine B assay; type: functional, cell-based, Rattus norvegicus; conditions: c6
In short: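 C6 rat glioma cells (F10 Ham's, 15% horse serum, 2.5% fetal calf serum) seeded and allowed 24 h to attach, then given serial 2-fold compound dilutions; 4 d at 37 °C, 5% CO2; growth read by sulforhodamine B staining. IC50; mean of two experiments, each in triplicate.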

[7] = test system: MCF7; test: Difference in days for treated (T) and control (C) MCF-7 cell tumors to reach 750 mg in mice at 50 mg/kg peroral dose, days 1-15 administration; type: functional; conditions: route oral; in short: as §1
[8] = test system: HT-29; test: Difference in days for treated (T) and control (C) HT-29 cell tumors to reach 750 mg in mice at 44 mg/kg peroral dose, days 15-29 administration; type: functional; conditions: route oral; in short: as §1
[9] = test system: C6; test: Weight change of C6 glioma tumor cells in mice at 50 mg/kg peroral dose, days 1-15 administration; type: functional, organism-based; design: dose 50 mg/kg
In short: (§4)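 Tumor-bearing nude mice (NCr nu/nu, 18–22 g, 6–8 per group) were implanted in the right axilla with tumor fragments on day 0 and dosed by average cage weight. Vehicle was 50 mM sodium lactate pH 4.0, or 0.5% methyl cellulose suspension; cisplatin was given in saline. Host body weight change is given as the maximum treatment-related weight loss.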

[10] = test system: NIH3T3; test: Inhibition of NIH3T3 proliferation by sulforhodamine B assay; type: functional, cell-based, Mus musculus; conditions: nih3t3
[11] = test system: Mus musculus; test: Weight change of PDGF-transfected fibroblast cells in mice at 50 mg/kg peroral dose, days 1-15 administration; type: functional; conditions: route oral
In short: (§5)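 Nude mice (NCr nu/nu, 18–22 g, 6–8 per group) were randomized and implanted with serially passaged tumor fragments in the right axilla on day 0. Oral dosing was based on average cage weight, on the days stated, over a dose range from toxic to ineffective. Vehicle was 50 mM sodium lactate buffer, pH 4.0, or 0.5% methyl cellulose suspension. Host weight change is reported as maximum treatment-related loss.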

[12] = test system: C6; test: Difference in days for treated (T) and control (C) C6 glioma cell tumors to reach 750 mg in mice at 50 mg/kg peroral dose, days 1-15 administration; type: functional; conditions: route oral; in short: as §1
[13] = test system: Mus musculus; test: Difference in days for treated (T) and control (C) PDGF-transfected fibroblast tumors to reach 750 mg in mice at 50 mg/kg peroral dose, days 1-15 administration; type: functional; conditions: route oral; in short: as §1
[14] = test system: COLO 205; test: Weight change of COLO 205 tumor cells in mice at 40 mg/kg peroral dose, days 9-23 administration; type: functional, organism-based; design: dose 40 mg/kg; in short: as §4
[15] = target: Platelet-derived growth factor receptor (Mus musculus, UniProt P05622+P26618); test: Inhibition of PDGF-induced autophosphorylation of PDGF-R in NIH3T3 cells
[16] = target: T1, Fibroblast growth factor receptor 1 (Homo sapiens, UniProt P11362); test: Inhibitory concentration evaluated against fibroblast growth factor receptor 1.
T1 sequence (P11362 whole entry): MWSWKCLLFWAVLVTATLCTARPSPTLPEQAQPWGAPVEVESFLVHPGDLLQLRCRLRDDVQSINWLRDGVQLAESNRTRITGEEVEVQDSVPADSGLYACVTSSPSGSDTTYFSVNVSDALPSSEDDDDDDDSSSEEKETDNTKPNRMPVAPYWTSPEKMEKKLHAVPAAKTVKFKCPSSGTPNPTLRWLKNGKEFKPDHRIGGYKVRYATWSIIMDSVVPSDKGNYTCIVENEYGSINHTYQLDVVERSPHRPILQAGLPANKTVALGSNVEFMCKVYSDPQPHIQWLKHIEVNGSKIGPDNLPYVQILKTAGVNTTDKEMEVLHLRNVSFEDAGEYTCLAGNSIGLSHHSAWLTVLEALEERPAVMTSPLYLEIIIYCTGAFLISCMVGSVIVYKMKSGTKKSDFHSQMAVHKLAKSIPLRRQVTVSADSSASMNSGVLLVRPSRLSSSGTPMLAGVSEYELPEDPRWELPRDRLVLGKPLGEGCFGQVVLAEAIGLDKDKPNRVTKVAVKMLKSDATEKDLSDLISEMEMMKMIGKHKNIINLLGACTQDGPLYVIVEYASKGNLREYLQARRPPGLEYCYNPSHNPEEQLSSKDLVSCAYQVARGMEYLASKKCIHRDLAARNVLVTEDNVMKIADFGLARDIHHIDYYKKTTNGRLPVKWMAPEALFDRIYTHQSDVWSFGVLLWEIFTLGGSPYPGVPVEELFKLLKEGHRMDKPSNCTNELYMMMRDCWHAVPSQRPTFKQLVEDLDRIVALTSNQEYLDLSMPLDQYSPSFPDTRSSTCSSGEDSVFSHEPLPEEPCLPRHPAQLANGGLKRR

[17] = test system: C6; test: C6 cell growth in soft agar with continuous treatment; type: functional, cell-based, Rattus norvegicus; conditions: c6
In short: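 C6 rat glioma cells (F10 Ham's with 15% horse serum, 2.5% fetal calf serum) exposed 3 days to a concentration series, then plated in soft agar with compound still present at the same concentration; colonies stained and counted after two weeks. IC50; mean of two experiments, each in duplicate.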

[18] = test system: NIH3T3; test: Growth of NIH3T3 cells in soft agar with continuous treatment; type: functional, cell-based; conditions: Mus musculus
In short: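 NIH3T3 cells transfected with PDGF-B exposed to a range of concentrations for 3 days, then cloned in soft agar with the same concentration kept present. Colonies stained and counted after two weeks. IC50; mean of two experiments, each in duplicate.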

[19] = test system: MCF7; test: Weight change of MCF-7 tumor cells in mice at 50 mg/kg peroral dose, days 1-15 administration; type: functional, organism-based; design: dose 50 mg/kg; in short: as §4
[20] = test system: COLO 205; test: Net reduction in tumor burden between first and last treatments of COLO 205 cell tumors in mice at 40 mg/kg peroral dose, days 9-23 administration; type: functional; conditions: route oral; in short: as §2
[21] = test system: NIH3T3; test: Growth of NIH3T3 cell colonies in soft agar with continuous treatment; type: functional, cell-based; conditions: Mus musculus
In short: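 Soft agar cloning used PDGF-B-transfected NIH3T3 (NIH3T3/PDGF) cells. Cells were exposed 3 days to a concentration series, then plated in soft agar with the matching compound concentration kept present. Colonies were stained and counted after two weeks. IC50; mean of two experiments, each in duplicate.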

[22] = test system: SK-OV-3; test: Weight change of SK-OV-3 cell tumors in mice at 40 mg/kg peroral dose, days 15-29 administration; type: functional; conditions: route oral; in short: as §5
[23] = test system: HT-29; test: Weight change of HT-29 tumor cells in mice at 44 mg/kg peroral dose, days 15-29 administration; type: functional; conditions: route oral; in short: as §4
[24] = target: T1, Fibroblast growth factor receptor 1; test: Inhibition of fibroblast growth factor receptor (FGFr) tyrosine kinase; in short: as §3

SMILES: CCN(CC)CCOc1cccc(Nc2ncc3cc(-c4c(Cl)cccc4Cl)c(=O)n(C)c3n2)c1
- T-C [1]: 6.8 days
- IC50 [2]: 2.79 µM and 0.4 µM
- T-C [3]: -0.4 days
- Net cell kill [4]: -0.6 log10
- IC50 [5]: 0.009 µM
- IC50 [6]: 0.84 µM and 0.35 µM
- T-C [7]: 0.8 days
- T-C [8]: -2.5 days
- Weight change [9]: Weight gain
- IC50 [10]: 0.147 µM and 0.41 µM
- Weight change [11]: -1.6 g
- T-C [12]: -2 days
- T-C [13]: -0.4 days
- Weight change [14]: Weight gain
- IC50 [15]: 0.0017 µM
- IC50 [16]: 0.032 µM
- IC50 [17]: 0.44 µM and 0.12 µM
- IC50 [18]: 0.017 µM
- Weight change [19]: Weight gain
- Net cell kill [20]: -0.4 log10
- IC50 [21]: 0.017 µM
- Weight change [22]: -2 g
- Weight change [23]: -2 g
- IC50 [24]: 0.03 µM
